Test results from paper PMC5204206 (ACS Omega, 2016).
Like-named read-outs stand apart in the source and are kept apart here.

Tests used:
streptavidin (SA) [1] = biological target: T1, streptavidin (SA) (Streptomyces avidinii, UniProt P22629); experiment: Competition binding
streptavidin (SA) [2] = biological target: T1, streptavidin (SA); experiment: Isothermal titration calorimetry; format: binding
streptavidin (SA) [3] = biological target: T1, streptavidin (SA); experiment: Binding to SA by quenching or enhancement of PB fluorescence
In short: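 Streptavidin at varied concentrations (spanning at least 20–80% complexation) incubated 1 h at room temperature with shaking in PBS pH 7.4 with fixed PB-linked probe (5 or 25 nM). Ex 400 nm, em 460 nm. SA-alone background subtracted. Change in fluorescence normalized and plotted against SA monomer concentration; one-site specific binding fit, triplicate. For one probe, the three highest SA concentrations (64–256 nM) were excluded.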

streptavidin (SA) [4] = biological target: T1, streptavidin (SA); experiment: Direct binding to SA quantified by Trp-FRET
In short: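 Tryptophan excited at 295 nm, emission read at 460 nm, averaged over three readings. SA-alone and free-probe signals subtracted, then corrected by quenching ratio (Iad = IFRET/Qr). Plotted against SA monomer concentration; one-site specific binding fit, triplicate.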

[5] = Photophysical properties of probes in PBS; format: physicochemical; details: for ε (molar extinction coefficient): PBS (0.5% DMSO), at absorbance λmax; for Fold by which PB-derived probe 12 is brighter than this probe: aqueous PBS (pH 7.4)
In short: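 ε: Beer's-law plots of absorbance at λmax vs concentration in PBS (0.5% DMSO), 1 cm path; least-squares fit through zero. Spectra: 32 µM for absorbance, 50 nM for emission, excited at λmax. Φ by Williams' method: excitation 396 nm, integrated emission 415–700 nm at 5–160 nM, plotted against absorbance extrapolated from higher concentrations; coumarin 102 standard (Φ = 0.66 in water).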

streptavidin (SA) [6] = biological target: T1, streptavidin (SA); experiment: Comparison of Trp-FRET acceptors; details: for FF (FRET fold effect): FF = Iad/Ia; for Iad (intensity of FRET acceptor, sensitivity): acceptor 100 nM bound to SA 400 nM, Ex. 295 nm, at Em. λmax, normalized to Id; for E (efficiency of FRET with tryptophan) / Fold less sensitive than PB (12) as Trp-FRET acceptor: bound to SA; for E (efficiency of FRET with tryptophan): E = 1 – Ida/Id
In short: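 Biotin-linked fluorophore acceptors (100 nM) bound to streptavidin (400 nM, as monomer) in PBS pH 7.4. Tryptophan excited at 295 nm; acceptor intensity (Iad) read at its emission λmax and normalized to donor intensity (Id). FRET efficiency E = 1 − Ida/Id; fold effect FF = Iad/Ia.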

[7] = cited from earlier work

T1 sequence (P22629 25-183): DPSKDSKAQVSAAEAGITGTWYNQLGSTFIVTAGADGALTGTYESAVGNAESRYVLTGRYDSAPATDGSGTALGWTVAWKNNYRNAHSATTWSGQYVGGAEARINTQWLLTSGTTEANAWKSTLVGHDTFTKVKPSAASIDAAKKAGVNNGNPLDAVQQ

Structure (SMILES) | Ki (streptavidin (SA) [1]) | Kd (streptavidin (SA) [2]) | ε (molar extinction coefficient) [5] | FF (FRET fold effect) (streptavidin (SA) [6]) | Iad (intensity of FRET acceptor, sensitivity) (streptavidin (SA) [6]) | E (efficiency of FRET with tryptophan) (streptavidin (SA) [6]) | other results
C[C@@H]1NC(=S)N[C@@H]1CCCCCC(=O)O [compound 20, 6-((4R,5S)-5-Methyl-2-thioxoimidazolidin-4-yl)hexanoic Acid] | 1350 ± 180 nM | 1550 ± 270 nM | – | – | – | – | –
COC(=O)CCCCC[C@H]1NC(=S)N[C@H]1C [compound 21, Methyl 6-((4R,5S)-5-methyl-2-thioxoimidazolidin-4-yl)hexanoate] | 693 ± 91 nM | – | – | – | – | – | –
C[C@@H]1NC(=S)N[C@@H]1CCCCCC(=O)NCCNC(=O)c1cc2cc(F)c(O)c(F)c2oc1=O [compound 18, 6,8-Difluoro-7-hydroxy-N-(2-(6-((4R,5S)-5-methyl-2-thioxoimidazolidin-4-yl)hexanamido)ethyl)-2-oxo-2H-chromene-3-carboxamide] | – | 125 ± 45 nM | – | – | – | – | Change of fluorescence of PB-linked ligand on binding to SA (streptavidin (SA) [3]): enhanced; Kd (streptavidin (SA) [4]): 145 ± 19 nM
O=C(CCCC[C@@H]1SC[C@@H]2NC(=O)N[C@@H]21)NCCNC(=O)c1cc2cc(F)c(O)c(F)c2oc1=O [compound 12, 6,8-Difluoro-7-hydroxy-2-oxo-N-(2-(5-((3aS,4S,6aR)-2-oxohexahydro-1H-thieno[3,4-d]imidazol-4-yl)pentanamido)ethyl)-2H-chromene-3-carboxamide] | – | – | 24 200 M^–^1cm^–^1 | 19.2 | 3.3 | 0.40 | Φf (quantum yield) ([5]; PBS, relative to coumarin 102): 0.74
CN(C)c1ccc2c(CC(=O)NCCNC(=O)CCCC[C@@H]3SC[C@@H]4NC(=O)N[C@@H]43)cc(=O)oc2c1 [compound 15, N-(2-(2-(7-(Dimethylamino)-2-oxo-2H-chromen-4-yl)acetamido)ethyl)-5-((3aS,4S,6aR)-2-oxohexahydro-1H-thieno[3,4-d]imidazol-4-yl)pentanamide] | – | – | 11 600 M^–^1cm^–^1 | 8.0 | 0.6 | 0.35 | Fold by which PB-derived probe 12 is brighter than this probe [5]: ~17 fold; Φf (quantum yield) [7]: 0.06[6]; Fold less sensitive than PB (12) as Trp-FRET acceptor (streptavidin (SA) [6]; compared with 12): 6 fold
C[C@@H]1NC(=S)NC1CCCCCC(=O)OCc1ccccc1 (stereo partly drawn) [compound 22, Benzyl 6-((5S)-5-methyl-2-thioxoimidazolidin-4-yl)hexanoate] | 188 ± 25 nM | – | – | – | – | – | –
O=C(CCCC[C@@H]1SC[C@@H]2NC(=O)N[C@@H]21)NCCNC(=O)Cc1cc(=O)oc2cc(O)ccc12 [compound 14, N-(2-(2-(7-Hydroxy-2-oxo-2H-chromen-4-yl)acetamido)ethyl)-5-((3aS,4S,6aR)-2-oxohexahydro-1H-thieno[3,4-d]imidazol-4-yl)pentanamide] | – | – | 7800 M^–^1cm^–^1 | 4.8 | 2.2 | 0.21 | Fold by which PB-derived probe 12 is brighter than this probe [5]: ~3 fold; Φf (quantum yield) [7]: 0.47[6]; Fold less sensitive than PB (12) as Trp-FRET acceptor (streptavidin (SA) [6]; compared with 12): 1.5 fold; Reduction of FRET fold effect (FF), factor (streptavidin (SA) [6]; compared with 12, due to increased excitation at 295 nm): 4
O=C(O)c1cc2cc(F)c(O)c(F)c2oc1=O [PB, 6,8-Difluoro-7-hydroxy-2-oxo-2H-chromene-3-carboxylic Acid, reference compound] | – | – | – | – | – | – | ε (molar extinction coefficient) [7]: 29 500 M^–1 cm^–1
O=C(CCCC[C@@H]1SC[C@@H]2NC(=S)N[C@@H]21)NCCNC(=O)c1cc2cc(F)c(O)c(F)c2oc1=O [compound 17, 6,8-Difluoro-7-hydroxy-2-oxo-N-(2-(5-((3aS,4S,6aR)-2-thioxohexahydro-1H-thieno[3,4-d]imidazol-4-yl)pentanamido)ethyl)-2H-chromene-3-carboxamide] | – | 12 ± 4 nM | – | – | – | – | Change of fluorescence of PB-linked ligand on binding to SA (streptavidin (SA) [3]): partially quenched; Kd (streptavidin (SA) [4]): 11 ± 2 nM
O=C(O)CCCC[C@@H]1SC[C@@H]2NC(=O)N[C@@H]21 [biotin, reference compound] | – | – | – | – | – | – | Effect of competitor on FRET from 12 bound to SA (streptavidin (SA) [6]; biotin 10 μM, 12 100 nM, SA monomer 400 nM): blocked FRET
